This note sets out measurements from ChEMBL document CHEMBL4819105, “Synthesis and activity of N-(5-hydroxy-3,4,6-trimethylpyridin-2-yl)acetamide analogues as anticolitis agents via dual inhibition of TNF-α- and IL-6-induced cell adhesions” (2021).

Test [1] in a line: Inhibition of IL-6-induced cell adhesion in human U937 cells assessed as reduction in cell adhesion to HT-29 cells at 1 uM relative to control. It counts as functional. The following applies: U-937.
Test [2] has as its system Rattus norvegicus. Nature of the test: Anti-colitis activity against TNBS-induced rat model of colitis assessed as increase in colon weight at 1 mg/kg, po administered for 5 days and measured on day 5. It is filed as functional, organism-based. The following applies: time 5.0 day. In short, it runs like this: (§1)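 Rat colitis induced by rectal TNBS. Test agents given orally once daily for 5 days. Read-outs are body weight, colon appearance (congestion, adhesion), and colon tissue weight/length. MPO in colon tissue was measured with an MPO assay kit. Groups were compared against mock control and vehicle-treated TNBS animals, with P < 0.05 taken as significant.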

In test [3] the test system is Rattus norvegicus. Nature of the test: Anti-colitis activity against TNBS-induced rat model of colitis assessed as decrease in congestion at 1 mg/kg, po administered for 5 days and measured on day 5. It counts as functional, organism-based. The note with it: time 5.0 day. In short, it runs like this: as §1
Test [4] relates to Rattus norvegicus. Put plainly: Anti-colitis activity against TNBS-induced rat model of colitis assessed as increase in body weight at 1 mg/kg, po administered for 5 days and measured on day 5. The following applies: time 5.0 day.
The test system of test [5] is Rattus norvegicus. Put plainly: Anti-colitis activity against TNBS-induced rat model of colitis assessed as decrease in MPO level in colon at 1 mg/kg, po administered for 5 days and measured on day 5. It counts as functional, organism-based. The note with it: time 5.0 day. In short, it runs like this: as §1
In test [6] the test system is Rattus norvegicus. Put plainly: Anti-colitis activity against TNBS-induced rat model of colitis assessed as decrease in adhesion at 1 mg/kg, po administered for 5 days and measured on day 5. It counts as functional, organism-based. The following applies: time 5.0 day. A digest of the protocol:
as §1

Test [7] has as its system Rattus norvegicus. Put plainly: Anti-colitis activity against TNBS-induced rat model of colitis assessed as increase in body weight at 1 mg/kg, po administered for 5 days and measured on day 5. It counts as functional, organism-based. The note with it: time 5.0 day. In short, it runs like this: as §1
A short description of test [8]: Inhibition of TNF-alpha-induced cell adhesion in human U937 cells assessed as reduction in cell adhesion to HT-29 cells at 1 uM relative to control. It is filed as functional. The note with it: U-937.
Test [9] concerns Rattus norvegicus. Put plainly: Anti-colitis activity against TNBS-induced rat model of colitis assessed as decrease in adhesion at 300 mg/kg, po administered for 5 days and measured on day 5. It counts as functional, organism-based. The following applies: time 5.0 day. In short, it runs like this: as §1
Test [10] relates to Rattus norvegicus. Put plainly: Anti-colitis activity against TNBS-induced rat model of colitis assessed as increase in colon length at 300 mg/kg, po administered for 5 days and measured on day 5. It counts as functional, organism-based. The following applies: time 5.0 day. A digest of the protocol:
as §1

The test system of test [11] is Rattus norvegicus. Put plainly: Anti-colitis activity against TNBS-induced rat model of colitis assessed as increase in colon weight at 300 mg/kg, po administered for 5 days and measured on day 5. The note with it: time 5.0 day. It is filed as functional, organism-based. A digest of the protocol: as §1
Test [12] relates to Rattus norvegicus. Put plainly: Anti-colitis activity against TNBS-induced rat model of colitis assessed as increase in body weight at 300 mg/kg, po administered for 5 days and measured on day 5. It counts as functional, organism-based. The note with it: time 5.0 day. A digest of the protocol:
as §1

Test [13] relates to Rattus norvegicus. Put plainly: Anti-colitis activity against TNBS-induced rat model of colitis assessed as decrease in MPO level in colon at 300 mg/kg, po administered for 5 days and measured on day 5. It counts as functional, organism-based. The note with it: time 5.0 day. A digest of the protocol: as §1
The test system of test [14] is Rattus norvegicus. Put plainly: Anti-colitis activity against TNBS-induced rat model of colitis assessed as decrease in congestion at 300 mg/kg, po administered for 5 days and measured on day 5. The following applies: time 5.0 day. It counts as functional, organism-based. In short, it runs like this: as §1
Test [15] has as its system Rattus norvegicus. Put plainly: Anti-colitis activity against TNBS-induced rat model of colitis assessed as increase in body weight administered po for 5 days and measured on day 5. It is filed as functional, organism-based. The note with it: dose 1-10 mg/kg, time 5.0 day. In short, it runs like this: as §1
In test [16] the test system is Rattus norvegicus. Put plainly: Anti-colitis activity against TNBS-induced rat model of colitis assessed as decrease in MPO level in colon at 1 to 10 mg/kg, po administered for 5 days and measured on day 5. The following applies: dose 1-10 mg/kg, time 5.0 day. It counts as functional, organism-based. A digest of the protocol:
as §1

The subject of test [17] is Rattus norvegicus. Nature of the test: Anti-colitis activity against TNBS-induced rat model of colitis assessed as increase in colon weight at 1 to 10 mg/kg, po administered for 5 days and measured on day 5. It is filed as functional, organism-based. The following applies: dose 1-10 mg/kg, time 5.0 day. A digest of the protocol:
as §1

The test system of test [18] is Rattus norvegicus. Nature of the test: Anti-colitis activity against TNBS-induced rat model of colitis assessed as increase in colon length at 1 to 10 mg/kg, po administered for 5 days and measured on day 5. It is filed as functional, organism-based. The following applies: dose 1-10 mg/kg, time 5.0 day. A digest of the protocol: as §1
Test [19] deals with Rattus norvegicus. Put plainly: Anti-colitis activity against TNBS-induced rat model of colitis assessed as decrease in adhesion at 1 to 10 mg/kg, po administered for 5 days and measured on day 5. It is filed as functional, organism-based. The following applies: dose 1-10 mg/kg, time 5.0 day. A digest of the protocol:
as §1

For test [20], the system named is Rattus norvegicus. Put plainly: Anti-colitis activity against TNBS-induced rat model of colitis assessed as decrease in congestion at 1 to 10 mg/kg, po administered for 5 days and measured on day 5. It is filed as functional, organism-based. The note with it: dose 1-10 mg/kg, time 5.0 day. A digest of the protocol: as §1
A short description of test [21]: Inhibition of IL-6-induced cell adhesion in human U937 cells assessed as reduction in cell adhesion to HT-29 cells at 1000 uM relative to control. The note with it: U-937. It is filed as functional.
Test [22] is described as follows: Inhibition of TNF-alpha-induced cell adhesion in human U937 cells assessed as reduction in cell adhesion to HT-29 cells at 1000 uM relative to control. It is filed as functional. The following applies: U-937.

Active and inactive are the calls of the source. No cut-off for these calls is given here.

Turning to `Cc1nc(NC(=O)C(Cl)Cl)c(C)c(C)c1O`, the inhibition – broadly, the percentage by which the read-out fell short of the control – at 1 µM in test [1] was 52.7%.
`Cc1nc(NC(=O)CCc2ccccc2)c(C)c(C)c1O`: the inhibition at 1 µM in test [1] stood at 69.6%. Besides, the result in the test on Rattus norvegicus [2], in the test with Rattus norvegicus [3], with Rattus norvegicus [4], in the test on Rattus norvegicus [5], in the test on Rattus norvegicus [6] and in the test on Rattus norvegicus [7] was Active.
Turning to `Cc1nc(NC(=O)Cc2cccc(Br)c2)c(C)c(C)c1O`, the inhibition at 1 µM came to 9.2% in [1] and 6.2% in test [8].
For the compound `Cc1nc(NC(=O)Cc2ccc(F)cc2)c(C)c(C)c1O`, the figures for the inhibition at 1 µM in test [1] and in test [8] were 18.1% and 7.2%, respectively.
For `Cc1nc(NC(=O)C(Cl)c2ccccc2)c(C)c(C)c1O` (stereo not drawn), the inhibition at 1 µM in test [1] was determined as 22.5%; in test [8] it was 36.6%.
Turning to `O=C(O)c1cc(/N=N/c2ccc(S(=O)(=O)Nc3ccccn3)cc2)ccc1O`, the outcome in the test with Rattus norvegicus [9], in the test with Rattus norvegicus [10], with Rattus norvegicus [11], in the test with Rattus norvegicus [12], with Rattus norvegicus [13] and in the test with Rattus norvegicus [14] was Active.
As to `Cc1nc(NC(=O)CC(C)C)c(C)c(C)c1O`, the figures for the inhibition at 1 µM in test [1] and in [8] were 48% and 52.3%, respectively.
`Cc1nc(NC(=O)COc2ccccc2)c(C)c(C)c1O`: the inhibition at 1 µM amounted to 11.4% in test [1] and 10.8% in test [8].
For the compound `Cc1nc(NC(=O)CCc2ccc(Cl)cc2)c(C)c(C)c1O`, the figures for the inhibition at 1 µM in test [1] and in test [8] were 20.8% and 30.6%, respectively.
As for `C[C@@H]1CCN(C(=O)CC#N)C[C@@H]1N(C)c1ncnc2[nH]ccc12` [TOFACITINIB], the inhibition at 1 µM in [1] amounted to 58.6%; in test [8] it was 49.1%.
Consider `Cc1nc(NC(=O)CCCCl)c(C)c(C)c1O`, for which, in test [1], the inhibition at 1 µM stood at 17.8%.
In the case of `Cc1ccccc1CCC(=O)Nc1nc(C)c(O)c(C)c1C`, the inhibition at 1 µM in test [1] was found to be 12.9%; in test [8] it was 20.2%.
Take `CCCCCCCCCCCC(=O)Nc1nc(C)c(O)c(C)c1C`: the inhibition at 1 µM in test [1] amounted to 44.3%.
Regarding `C=CCC(=O)Nc1nc(C)c(O)c(C)c1C`, the inhibition at 1 µM in [1] was 21.3%; in [8], 31.9%.
As for `Cc1nc(NC(=O)/C=C/c2ccccc2)c(C)c(C)c1O`, the figures for the inhibition at 1 µM in test [1] and in test [8] were 14.2% and 25.2%, respectively.
For `Cc1nc(NC(=O)CCc2ccccc2Br)c(C)c(C)c1O`, the inhibition at 1 µM came to 22% in test [1] and 35.3% in test [8].
The like results for `CCCCCCCCCCCCCCCC(=O)Nc1nc(C)c(O)c(C)c1C` were, in that order, 17.4% and 31.7%.
`CC(=O)OCC(=O)Nc1nc(C)c(O)c(C)c1C`: the inhibition at 1 µM worked out at 9.7% in test [1] and 6.8% in [8].
For `CCCCCCCC(=O)Nc1nc(C)c(O)c(C)c1C`, the inhibition at 1 µM was 54.8% in [1] and 61.5% in test [8].
Regarding `CCCC(=O)Nc1nc(C)c(O)c(C)c1C`, the inhibition at 1 µM in test [1] was found to be 17.5%; in test [8], 10%.
In the case of `Cc1nc(NC(=O)C2CCCCC2)c(C)c(C)c1O`, the inhibition at 1 µM in [1] stood at 56.7%.
For the compound `Cc1nc(NC(=O)C(C)(C)C)c(C)c(C)c1O`, the inhibition at 1 µM in test [1] was 21.1%.
Still for that read-out and setting: the figure for `Cc1nc(NC(=O)C2CCCC2)c(C)c(C)c1O` is 34.8%.
Still for that read-out and setting: the result for `Cc1nc(NC(=O)CC(C)CC(C)(C)C)c(C)c(C)c1O` (stereo not drawn) reads 46.3%.
For the compound `CC(=O)Nc1nc(C)c(O)c(C)c1C`, in the test with Rattus norvegicus [15], the Activity entry was “Dose-Dependent Effect”. Besides, the result in the test with Rattus norvegicus [16], in the test on Rattus norvegicus [17], in the test with Rattus norvegicus [18], in the test with Rattus norvegicus [19] and with Rattus norvegicus [20] was Active. In addition, the inhibition at 1 µM came to 47.2% in test [1] and 56% in test [8].
Take `Cc1nc(NC(=O)CCc2ccccc2F)c(C)c(C)c1O`: the inhibition at 1 µM was 18% in test [1] and 13.9% in [8].
With `Nc1ccc(O)c(C(=O)O)c1` [MESALAMINE], the inhibition at 1000 µM in [21] is 1.7%; in test [22], 9.9%.
With `Cc1nc(NC(=O)C(C)C)c(C)c(C)c1O`, the inhibition at 1 µM in test [1] is 53.9%; in test [8], 64.2%.
As to `Cc1nc(NC(=O)Cc2ccccc2)c(C)c(C)c1O`, the inhibition at 1 µM in [1] turned out to be 50.2%; in test [8] it was 56.6%.
Consider `Cc1nc(NC(=O)CCc2ccc(Cl)cc2Cl)c(C)c(C)c1O`, for which the inhibition at 1 µM is 35.9% in test [1] and 41.5% in test [8].
